How the values were obtained:
[1] = system: HCT-116; experiment: Hypoxia radiosensitization activity in human HCT116 cells assessed as sensitizer enhancement ratio at 100 uM after 24 hrs by [60]Co X-ray source based clonogenic survival assay; type: functional
Outline: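 HCT-116 cells pre-incubated 20 h, then exposed to 100 µM (from 10 mM stock in 95% ethanol) for 24 h. Hypoxic dishes degassed by six vacuum/N2 cycles, normoxic kept in air, then shaken 30 min. Irradiated with 60Co at 0–20 Gy. Cells replated and grown 10–14 days at 37 °C, colonies stained, surviving fractions counted, triplicate.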

[2] = Partition coefficient, log P by HPLC; type: physicochemical; details: octanol/water
Outline: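 Reverse-phase analytical HPLC with a gradient solvent system. Retention time compared with IAZA, FAZA and AZA standards, and P interpolated from a plot.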

[3] = system: EMT6; experiment: Toxicity in mouse EMT6 cells at < 10 mM assessed as reduction of cell survival after 72 hrs by MTT assay; type: cell-based; details: emt6, 72 h
Outline: (§1)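 Exponentially growing cells seeded at 8 × 10² cells/well and pre-incubated 24 h at 37 °C (5% CO2). Compound added in growth medium over 10^-7 to 10^-3 M, with medium-only controls, for 72 h. MTT then added for 4 h, formazan dissolved in DMSO and absorbance read at 540 nm.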

[4] = Toxicity in human 143B-LTK cells at < 10 mM assessed as reduction of cell survival after 72 hrs by MTT assay; type: cell-based; outline: as §1
[5] = Toxicity in Kirsten virus transformed mouse KBALB cells at < 10 mM assessed as reduction of cell survival after 72 hrs by MTT assay; type: cell-based; outline: as §1
[6] = system: EMT6; experiment: Toxicity in mouse EMT6 cells at 1 mM assessed as reduction of cell survival after 72 hrs by MTT assay; type: cell-based; details: emt6, 72 h, 1000 µM; outline: as §1
[7] = Toxicity in Kirsten virus transformed mouse KBALB-STK cells at < 10 mM assessed as reduction of cell survival after 72 hrs by MTT assay; type: cell-based; outline: as §1
[8] = system: 143B; experiment: Toxicity in human 143B cells at < 10 mM assessed as reduction of cell survival after 72 hrs by MTT assay; type: cell-based; outline: as §1

| SMILES | Ratio [1] | logP [2] | Activity [3] | Activity [4] | Activity [5] | Activity [6] | Activity [7] | Activity [8] |
| --- | --- | --- | --- | --- | --- | --- | --- | --- |
| O=[N+]([O-])c1nccn1[C@H]1O[C@H](CF)[C@@H](O)[C@@H]1O | 1.25 | 1.1 | – | – | – | – | – | – |
| O=[N+]([O-])c1nccn1[C@H]1O[C@H](CO)[C@@H](O)[C@H]1F | 1.4 | 1.08 | Non-toxic | Non-toxic | Non-toxic | Non-toxic | Non-toxic | Non-toxic |

Source: ChEMBL document CHEMBL1157635, “Synthesis, radiofluorination, and hypoxia-selective studies of FRAZ: A configurational and positional analogue of the clinical hypoxia marker, [18F]-FAZA” (Bioorg Med Chem, 2010)
